FN deposition inh: fibronectin deposition inhibition | AH1F fibroblasts, Alexa488-fibronectin deposition fluorescence, overnight | inhibition, % at 12.6 µM | hit rate 0.086% among 350,000 | AID 743247;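 active = mean inhibition across replicates of 30% or more, regardless of how many single replicates reach that level; inconclusive = mean under 30% yet at least half of replicates reach 30%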
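Material: AH1F fibroblasts assembling fluorescent fibronectin matrix; amount: 10000 AH1F cells/well; medium: DMEM, 2% serum; reagent: Alexa488-fibronectin, 24 nM final in well; dosing: single compound dose, delivered by pin transfer; incubation: 1 h adhesion, overnight exposure; detection: fluorescence after three HBSS washes, excitation 485 nm, emission 525 nm; measure: fibronectin deposition inhibition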
Xi reactivation: X-chromosome reactivation activator. XiGFP mouse fibroblasts, % GFP-positive cells imaging, 3 d; cells co-treated with 5-aza-dC sensitizer; scaled so ellipticine positive control = 100%. activation, % at 7.58 µM. hit rate 0.055% among 360,000;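 active = mean normalized replicate activation at least 10% and every replicate at or above 10%; inconclusive = only one of the two criteria met; inactive = mean below 10% and not all replicates reach 10%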
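System: XiGFP fibroblasts, SV40-immortalized. Medium: DMEM plus 5-aza-dC sensitizer. Doses: single point. Timing: 3 d treatment, 15 min room-temperature fixation. Control set: ellipticine 6 µM.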
Cneo AK release: Cryptococcus neoformans lysis via adenylate kinase release. C. neoformans lysis, adenylate kinase release luminescence, 4 h; normalised: neutral wells 0, clomiphene wells 100. lysis activity, % at 15 µM. hit rate 0.2% among 360,000;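 active = mean lysis activity across replicates of at least 80%, whatever share of replicates individually reach that level; inactive = mean lysis activity below 80%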
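Material – log-phase Cryptococcus neoformans yeast cells · Input – 5 × 10^6 yeast cells/mL · Medium – fresh YPD growth medium · Doses – single compound concentration per well · Timing – static 4 h at 37 °C with compound, 1 h detection · Detection – adenylate kinase release luminescence · Read-out – signal increase indicating cell lysis · Control set – Clomiphene as positive lysis control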
F508del corr: CFTR F508del correction in bronchial cells; CFBE cells, YFP halide quenching; stimulated with forskolin plus potentiator P3; % fluorescence drop versus neutral controls; activity (quench increase), % at 7.58 µM; hit rate 0.36% among 350,000; AID 720511;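 active = mean added fluorescence quench of at least 8% versus neutral control, with both replicates also reaching 8%; inconclusive = only one of the mean or replicate conditions met; inactive = mean below 8% and not both replicates reaching 8%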;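 also: cells transiently co-express mutant CFTR-F508del with the halide-sensitive YFP; corrector assay measuring rescue of mutant channel to the surface after 24 h compound exposure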
DENV2 CPE rescue: inhibitors of DENV2 cytopathic effect | DENV2-infected cells, cytopathic effect rescue, plate reader | CPE inhibition, % at 9.99 µM | hit rate 1.7% among 350,000; in the data active = CPE inhibition above about 20%, passing the limit was not always enough; inconclusive = no clear call, values can overlap the other calls; tested in BHK-21 cells
PGC1a acetyl inh: modulators of PGC1a acetylation; AID 651687; hit rate 0.17% among 350,000; U2OS PGC1a acetylation, AlphaScreen anti-acetyl-lysine; with virally co-expressed GCN5 acetyltransferase; inhibition, % at 15.6 µM;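 active = every replicate shows inhibition of at least 40%; inconclusive = mean inhibition at least 40% but some replicate below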
A number is an active result; – = inactive; ? = inconclusive; · = no result shown. Only some compounds are listed: those with a hit (about 1.9% of all), similar ones and a draw of the others.

SMILES | FN deposition inh | Xi reactivation | Cneo AK release | F508del corr | DENV2 CPE rescue | PGC1a acetyl inh
CC(=O)Cn1ncc(N2CCCCC2)c(Cl)c1=O | · | – | · | – | – | ·
O=C(C[C@H]1CC[C@H]2[C@@H](COC[C@@H](O)CN2Cc2ccc(Oc3ccccc3)cc2)O1)N1CCCCC1 | – | – | – | – | 23.8 | –
CCN(c1ccccc1)S(=O)(=O)c1ccc(OC)c(NC(=O)Cc2ccc(F)cc2)c1 | – | – | – | – | – | ?
O=C(C[C@@H]1C[C@@H]2c3cc(NC(=O)c4ccc5c(c4)OCO5)ccc3O[C@@H]2[C@@H](CO)O1)NCc1ccc(Oc2ccccc2)cc1 | 30.7 | – | – | – | – | –
CCC(=O)N1CC2(CCN(C(=O)Nc3ccc(F)cc3)CC2)c2c([nH]c3cc(OC)ccc23)[C@H]1CO | · | – | · | – | – | –
Cc1ccc(Cc2c(-c3ccc(F)cc3)nc3c(C)cc(Br)cn23)cc1 | · | · | – | · | · | –
Cc1ccc(S(=O)(=O)Nc2ccc3c(c2)C(=O)N([C@@H](C)CO)C[C@H](C)[C@@H](CN(C)S(=O)(=O)c2c(C)noc2C)OCCCC[C@@H](C)O3)cc1 | – | – | – | – | – | –
CCCN1C[C@@H](C)[C@@H](OC)CN(C)C(=O)c2ccc(NC(=O)c3ccccc3)cc2OC[C@@H]1C | – | – | – | – | – | –
CC(=O)N/C(=C\c1ccccc1)C(=O)OCC(=O)NC1CCCC1 | – | – | – | – | 21 | –
CC(C)Nc1ccc(Nc2ccnc3cc4ccccc4cc23)cc1 | – | – | · | 27 | – | –
Cc1ccc(-n2c(O)c(C=NC3CCS(=O)(=O)C3)c3ccccc3c2=O)c(C)c1 (stereo not drawn) | – | – | · | – | – | 57
CN1CC[C@]23c4ccccc4N[C@H]1[C@]21CCN(C)[C@H]3Nc2ccccc21 | – | – | – | – | – | –
O=C(C1=C[C@H](C2CC2)C[C@H](OCCCCO)O1)N1CCN(Cc2ccc3c(c2)OCO3)CC1 | – | – | – | – | – | –
CN1CCN(CCCNC(=O)c2ccc(/C=C3\Oc4ccccc4N(Cc4ccccc4F)C3=O)cc2)CC1 | – | – | 108 | – | – | ·
Cc1c(NC(=O)c2ccc3nsnc3c2)cccc1[N+](=O)[O-] | 33 | – | – | – | – | –
COc1ccc(-n2c(SCC#N)nnc2-c2cccnc2)cc1 | – | · | – | · | · | ?
OC[C@@H]1[C@H](c2ccccc2)C2(CN(Cc3cccnc3)C2)N1Cc1ccncc1 | – | – | · | – | 20.3 | –
C[C@H]1C[C@H]2[C@@H]3CCC4=CC(=O)C=C[C@]4(C)[C@@]3(F)[C@@H](O)C[C@]2(C)[C@@]1(O)C(=O)CO | – | – | – | 10 | – | –
CO[C@H]1CN(C)C(=O)c2cc(NC(=O)c3ccno3)ccc2OC[C@@H](C)NC[C@@H]1C | – | – | – | – | – | –
Cc1ccc(S(=O)(=O)N(C)C[C@@H]2OCCCC[C@H](C)Oc3ccc(NS(=O)(=O)c4c(C)noc4C)cc3C(=O)N([C@H](C)CO)C[C@@H]2C)cc1 | – | – | – | – | 89 | –
CN(Cc1ccccc1)CC1CCCN(CCc2ccccc2F)C1 (stereo not drawn) | – | – | – | – | 39.5 | –
COc1ccc2c3c([nH]c2c1)[C@@H](CO)N(C(=O)C1CCC1)CC31CN(C)C1 | · | – | · | – | – | ·
C[C@@H]1CN([C@H](C)CO)S(=O)(=O)c2ccc(-c3ccccc3)cc2O[C@H]1CN(C)C(=O)Cc1ccccc1 | – | – | – | · | – | –
C=CC(=O)N1C/C(=C/c2ccccc2)C(=O)/C(=C\c2ccccc2)C1 | 40 | – | · | – | ? | 73
CC1(NC(=O)c2ccccc2)CCN(CCc2cccs2)C1=O (stereo not drawn) | – | – | – | – | – | –
SMILES | FN deposition inh | Xi reactivation | Cneo AK release | F508del corr | DENV2 CPE rescue | PGC1a acetyl inh
CNC[C@@H]1Oc2ccc(NC(=O)C3CCCCC3)cc2CC(=O)N([C@H](C)CO)C[C@@H]1C | – | – | – | – | – | –
COc1cccc(N2CCN(C(=O)c3cn(Cc4ccccc4)nc3-c3cccnc3)CC2)c1 | – | – | – | 14.6 | – | –
O=C(c1ccc2c(c1)OCO2)N1CC[C@@H]2[C@H]1c1cc(-c3ccccc3)ccc1N[C@@H]2CO | – | – | – | – | ? | –
COc1cc(OC)cc(-c2oc(=O)c3cc(OC)c(OC)cc3c2C#CCCO)c1 | – | – | – | – | 29.9 | –
O=C(C[C@@H]1CC[C@@H](NC(=O)c2ccncc2)[C@@H](CO)O1)NCc1ccncn1 | · | – | · | – | – | –
CC(C)CC#Cc1ccc2c(c1)O[C@H](CN(C)S(=O)(=O)c1cccc(F)c1)[C@H](C)CN([C@H](C)CO)S2(=O)=O | · | – | – | – | 22 | –
O=C(C[C@@H]1CC[C@@H]2[C@H](COC[C@H](O)CN2Cc2cccc(Cl)c2)O1)N1CCOCC1 | – | – | – | – | 103.1 | –
COc1ccc(S(=O)(=O)N(C)C[C@@H]2Oc3c(NC(=O)Nc4ccc(C(F)(F)F)cc4)cccc3C(=O)N([C@@H](C)CO)C[C@H]2C)cc1 | – | – | – | – | – | –
O=C(C[C@H]1CC[C@H]2[C@@H](COC[C@@H](O)CN2C(=O)c2ccc(F)cc2)O1)NCCCN1CCOCC1 | – | – | – | – | 20 | –
Cc1c(C(=O)Nc2ccc(OCc3ccccc3)cc2)cccc1[N+](=O)[O-] | – | · | – | · | · | –
COC(=O)C1CC23C=CCN4CCC5(c6ccccc6NC15C2C)C43 (stereo not drawn) | – | – | – | 10.4 | – | –
C[C@H](CO)N1C[C@H](C)[C@@H](CN(C)C(=O)Nc2ccc(C(F)(F)F)cc2)Oc2ncc(-c3cccnc3)cc2C1=O | – | – | – | – | 30 | –
C[C@@H]1CCCCO[C@@H](CN(C)C(=O)NC2CCCCC2)[C@@H](C)CN([C@@H](C)CO)C(=O)c2cc(NC(=O)Nc3ccccc3)ccc2O1 | – | – | – | – | 45 | –
C[C@H]1CN([C@@H](C)CO)C(=O)Cc2cc(NC(=O)CCC(F)(F)F)ccc2O[C@@H]1CN(C)Cc1ccc(C(=O)Nc2ccccc2N)cc1 | – | – | · | – | – | –
COc1ccc(S(=O)(=O)N(C)C[C@H]2Oc3c(NC(=O)c4nc5ccccc5s4)cccc3C(=O)N([C@H](C)CO)C[C@H]2C)cc1 | – | – | – | – | – | –
COc1cccc(CNC(=O)C[C@H]2CC[C@H]3[C@@H](COc4ccc(NC(C)=O)cc4C(=O)N3C)O2)c1 | · | – | · | – | 28.1 | –
C[C@@H]1CN([C@@H](C)CO)C(=O)Cc2cc(NC(=O)Cc3ccccc3)ccc2O[C@H]1CN(C)S(=O)(=O)c1cn(C)cn1 | · | – | – | – | – | –
N#Cc1cc(O)c(-n2nnc3ccccc32)cc1C#N | – | – | – | – | – | –
CN1c2ccc(-c3ccc(F)cc3)cc2[C@@H]2[C@@H](CCN2C(=O)CC2CC2)[C@H]1CO | – | – | · | · | · | ·
N#CCC(=O)N/N=C/c1cn(Cc2ccccc2C#N)c2ccccc12 | – | – | – | – | – | –
CCCC#Cc1ccc2c(c1)[C@@H]1[C@@H](CCN1S(=O)(=O)c1ccccc1C)[C@@H](CO)N2 | – | – | · | – | 66 | ·
O=C(CCc1ccccc1)NNC(=O)Nc1ccccc1 | – | – | · | – | – | –
CC(O)CNC1c2ccccc2CC1O (stereo not drawn) | – | – | – | – | 63 | –

Screening data deposited in PubChem BioAssay by Broad Institute.
